Source: ChEMBL document CHEMBL1157609, “Discovery of vaniprevir (MK-7009), a macrocyclic hepatitis C virus NS3/4a protease inhibitor” (J Med Chem, 2010)

Test system: not listed separately
Assay: Drug level in monkey liver at 5 mg/kg, po after 2 hrs by LC/MS analysis
Assay type: ADME, organism-based, Macaca mulatta
Parameters: dose 5 mg/kg, route oral
Settings: rhesus monkey, read-out: Drug uptake

Row | concentration at 2 h [µM] | SMILES
1 | 3 | CC[C@@H]1C[C@]1(NC(=O)[C@@H]1C[C@@H]2CN1C(=O)[C@H](C(C)(C)C)NC(=O)OCC(C)(C)CCCCc1cccc3c1CN(C3)C(=O)O2)C(=O)NS(=O)(=O)C1CC1 [VANIPREVIR]

Test system: not listed separately
Assay: Inhibition of HCV JFH-1 full length NS3/4A protease expressed in Escherichia coli after 1 hr by time-resolved fluorescence assay
Parameters: species or system Hepatitis C virus JFH-1
Settings: not given
How it was run: (§1)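 Full-length NS3/4A (1b BK or 2a JFH) purified from E. coli. TRF peptide substrate added at 100 nM final. Reaction run 1 h at RT, then quenched with 500 mM MES pH 5.5. Read at ex 340/em 615 nm with 400 μs delay. Ki from a four-parameter fit.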

Row | SMILES | Ki [nM]
2 | C=C[C@@H]1C[C@]1(NC(=O)[C@@H]1C[C@@H]2CN1C(=O)[C@H](C(C)(C)C)NC(=O)OCCCCCc1cccc3c1CN(C3)C(=O)O2)C(=O)NS(=O)(=O)C1CC1 | 0.9
3 | CC[C@@H]1C[C@]1(NC(=O)[C@@H]1C[C@@H]2CN1C(=O)[C@H](C(C)(C)C)NC(=O)OCCCCCc1cccc3c1CN(C3)C(=O)O2)C(=O)NS(=O)(=O)C1CC1 | 4
4 | CC[C@@H]1C[C@]1(NC(=O)[C@@H]1C[C@@H]2CN1C(=O)[C@H](C(C)(C)C)NC(=O)OCC(C)(C)CCCCc1cccc3c1CN(C3)C(=O)O2)C(=O)NS(=O)(=O)C1CC1 [VANIPREVIR] | 0.9
5 | CC[C@@H]1C[C@]1(NC(=O)[C@@H]1C[C@@H]2CN1C(=O)[C@H](C(C)(C)C)NC(=O)OCCC/C=C/c1cccc3c1CN(C3)C(=O)O2)C(=O)NS(=O)(=O)C1CC1 | 19

Test system: Hepatitis C virus
Assay: Antiviral activity against HCV Con1 infected in human HuH7 cells assessed as inhibition of viral replication after 24 hrs by replicon assay in presence of 50% normal human serum
Assay type: functional, organism-based, Hepacivirus hominis
Settings: Con1, Huh-7, 24 h
How it was run: (§2)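 Huh-7 cells stably carrying a bicistronic replicon (1b con1 or 2a JFH) seeded at 20000 cells/well and held 24 h at 37 °C/5% CO2 in DMEM with 10% FBS or 50% NHS. Compound added in DMSO (1% final) for a further 24 h. Cells fixed and permeabilized. Replicon RNA quantified by in situ hybridization of a radiolabeled neomycin-resistance probe (50 °C, 18 h), followed by RNase A treatment.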

Row | SMILES | IC50 [nM]
6 | C=C[C@@H]1C[C@]1(NC(=O)[C@@H]1C[C@@H]2CN1C(=O)[C@H](C(C)(C)C)NC(=O)OCCCCCc1cccc3c1CN(C3)C(=O)O2)C(=O)NS(=O)(=O)C1CC1 | 27
7 | CC[C@@H]1C[C@]1(NC(=O)[C@@H]1C[C@@H]2CN1C(=O)[C@H](C(C)(C)C)NC(=O)OCCCCCc1cccc3c1CN(C3)C(=O)O2)C(=O)NS(=O)(=O)C1CC1 | 35
8 | CC[C@@H]1C[C@]1(NC(=O)[C@@H]1C[C@@H]2CN1C(=O)[C@H](C(C)(C)C)NC(=O)OCC(C)(C)CCCCc1cccc3c1CN(C3)C(=O)O2)C(=O)NS(=O)(=O)C1CC1 [VANIPREVIR] | 19
9 | CC[C@@H]1C[C@]1(NC(=O)[C@@H]1C[C@@H]2CN1C(=O)[C@H](C(C)(C)C)NC(=O)OCCC/C=C/c1cccc3c1CN(C3)C(=O)O2)C(=O)NS(=O)(=O)C1CC1 | 110

Test system: Hepatitis C virus
Assay: Antiviral activity against HCV JFH-1 infected in human HuH7 cells assessed as inhibition of viral replication after 24 hrs by replicon assay in presence of 10% fetal bovine serum
Assay type: functional, organism-based, Hepacivirus hominis
Settings: JFH-1, Huh-7, 24 h
How it was run: as §2

Row | IC50 [nM] | SMILES
10 | 66 | C=C[C@@H]1C[C@]1(NC(=O)[C@@H]1C[C@@H]2CN1C(=O)[C@H](C(C)(C)C)NC(=O)OCCCCCc1cccc3c1CN(C3)C(=O)O2)C(=O)NS(=O)(=O)C1CC1
11 | 140 | CC[C@@H]1C[C@]1(NC(=O)[C@@H]1C[C@@H]2CN1C(=O)[C@H](C(C)(C)C)NC(=O)OCCCCCc1cccc3c1CN(C3)C(=O)O2)C(=O)NS(=O)(=O)C1CC1
12 | 9 | CC[C@@H]1C[C@]1(NC(=O)[C@@H]1C[C@@H]2CN1C(=O)[C@H](C(C)(C)C)NC(=O)OCC(C)(C)CCCCc1cccc3c1CN(C3)C(=O)O2)C(=O)NS(=O)(=O)C1CC1 [VANIPREVIR]
13 | 720 | CC[C@@H]1C[C@]1(NC(=O)[C@@H]1C[C@@H]2CN1C(=O)[C@H](C(C)(C)C)NC(=O)OCCC/C=C/c1cccc3c1CN(C3)C(=O)O2)C(=O)NS(=O)(=O)C1CC1

Test system: not listed separately
Assay: AUC in chimpanzee at 10 mg/kg, po by LC/MS analysis
Assay type: ADME, organism-based, Pan troglodytes
Parameters: dose 10 mg/kg, route oral
Settings: plasma
How it was run: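 Two chimpanzees dosed orally by voluntary ingestion in a chocolate milk vehicle (0.67 mL/kg). Blood sampled at multiple times up to 24 h. Plasma analysed by liquid-liquid extraction and LC/MS against standards and QCs. Pharmacokinetic parameters calculated from the concentration data.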

Row | AUC [µM·h] | SMILES
14 | 5.2 | CC[C@@H]1C[C@]1(NC(=O)[C@@H]1C[C@@H]2CN1C(=O)[C@H](C(C)(C)C)NC(=O)OCC(C)(C)CCCCc1cccc3c1CN(C3)C(=O)O2)C(=O)NS(=O)(=O)C1CC1 [VANIPREVIR]

Test system: not listed separately
Assay: AUC in Beagle dog at 5 mg/kg, po by LC/MS analysis
Assay type: ADME, organism-based, Canis lupus familiaris
Parameters: dose 5 mg/kg, route oral
Settings: plasma

Row | AUC [µM·h] | SMILES
15 | 1.2 | CC[C@@H]1C[C@]1(NC(=O)[C@@H]1C[C@@H]2CN1C(=O)[C@H](C(C)(C)C)NC(=O)OCC(C)(C)CCCCc1cccc3c1CN(C3)C(=O)O2)C(=O)NS(=O)(=O)C1CC1 [VANIPREVIR]

Test system: not listed separately
Assay: Drug level in Beagle dog liver at 5 mg/kg, po after 24 hrs by LC/MS analysis
Assay type: ADME, organism-based, Canis lupus familiaris
Parameters: dose 5 mg/kg, route oral
Settings: read-out: Drug uptake

Row | concentration at 24 h [µM] | SMILES
16 | 0.5 | CC[C@@H]1C[C@]1(NC(=O)[C@@H]1C[C@@H]2CN1C(=O)[C@H](C(C)(C)C)NC(=O)OCC(C)(C)CCCCc1cccc3c1CN(C3)C(=O)O2)C(=O)NS(=O)(=O)C1CC1 [VANIPREVIR]

Test system: not listed separately
Assay: Drug level in Sprague-Dawley rat liver at 5 mg/kg, po after 4 hrs by LC/MS analysis
Assay type: ADME, organism-based
Parameters: dose 5 mg/kg, route oral
Settings: read-out: Drug uptake
How it was run: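 Rats given a single oral dose as a PEG400 solution (2.0 mL/kg). Liver collected at the terminal time point and homogenized in buffer. Drug extracted liquid-liquid and quantified by LC/MS against standards and QCs.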

Row | concentration at 4 h [µM] | SMILES
17 | 0.52 | C=C[C@@H]1C[C@]1(NC(=O)[C@@H]1C[C@@H]2CN1C(=O)[C@H](C(C)(C)C)NC(=O)OCCCCCc1cccc3c1CN(C3)C(=O)O2)C(=O)NS(=O)(=O)C1CC1
18 | 10.7 | CC[C@@H]1C[C@]1(NC(=O)[C@@H]1C[C@@H]2CN1C(=O)[C@H](C(C)(C)C)NC(=O)OCCCCCc1cccc3c1CN(C3)C(=O)O2)C(=O)NS(=O)(=O)C1CC1
19 | 9.9 | CC[C@@H]1C[C@]1(NC(=O)[C@@H]1C[C@@H]2CN1C(=O)[C@H](C(C)(C)C)NC(=O)OCC(C)(C)CCCCc1cccc3c1CN(C3)C(=O)O2)C(=O)NS(=O)(=O)C1CC1 [VANIPREVIR]
20 | 3.8 | CC[C@@H]1C[C@]1(NC(=O)[C@@H]1C[C@@H]2CN1C(=O)[C@H](C(C)(C)C)NC(=O)OCCC/C=C/c1cccc3c1CN(C3)C(=O)O2)C(=O)NS(=O)(=O)C1CC1

Test system: not listed separately
Assay: Inhibition of HCV1b BK full length NS3/4A protease expressed in Escherichia coli after 1 hr by time-resolved fluorescence assay
Parameters: species or system Hepatitis C virus (isolate BK)
Settings: not given
How it was run: as §1

Row | SMILES | Ki [nM]
21 | C=C[C@@H]1C[C@]1(NC(=O)[C@@H]1C[C@@H]2CN1C(=O)[C@H](C(C)(C)C)NC(=O)OCCCCCc1cccc3c1CN(C3)C(=O)O2)C(=O)NS(=O)(=O)C1CC1 | 0.04
22 | CC[C@@H]1C[C@]1(NC(=O)[C@@H]1C[C@@H]2CN1C(=O)[C@H](C(C)(C)C)NC(=O)OCCCCCc1cccc3c1CN(C3)C(=O)O2)C(=O)NS(=O)(=O)C1CC1 | 0.18
23 | CC[C@@H]1C[C@]1(NC(=O)[C@@H]1C[C@@H]2CN1C(=O)[C@H](C(C)(C)C)NC(=O)OCC(C)(C)CCCCc1cccc3c1CN(C3)C(=O)O2)C(=O)NS(=O)(=O)C1CC1 [VANIPREVIR] | 0.05
24 | CC[C@@H]1C[C@]1(NC(=O)[C@@H]1C[C@@H]2CN1C(=O)[C@H](C(C)(C)C)NC(=O)OCCC/C=C/c1cccc3c1CN(C3)C(=O)O2)C(=O)NS(=O)(=O)C1CC1 | 0.45

Test system: not listed separately
Assay: Drug level in Sprague-Dawley rat liver at 5 mg/kg, po after 24 hrs by LC/MS analysis
Assay type: ADME, organism-based
Parameters: dose 5 mg/kg, route oral
Settings: read-out: Drug uptake
How it was run: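 Single oral dose given as a PEG400 solution (2.0 mL/kg). Liver was collected at the terminal time point, homogenized in buffer, and processed by liquid-liquid extraction. Drug was quantified by LC/MS against standards and QCs.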

Row | concentration at 24 h [µM] | SMILES
25 | 0.4 | CC[C@@H]1C[C@]1(NC(=O)[C@@H]1C[C@@H]2CN1C(=O)[C@H](C(C)(C)C)NC(=O)OCC(C)(C)CCCCc1cccc3c1CN(C3)C(=O)O2)C(=O)NS(=O)(=O)C1CC1 [VANIPREVIR]

Test system: Hepatitis C virus
Assay: Antiviral activity against HCV Con1 infected in human HuH7 cells assessed as inhibition of viral replication after 24 hrs by replicon assay in presence of 10% fetal bovine serum
Assay type: functional, organism-based, Hepacivirus hominis
Settings: Con1, Huh-7, 24 h
How it was run: as §2

Row | IC50 [nM] | SMILES
26 | 7 | C=C[C@@H]1C[C@]1(NC(=O)[C@@H]1C[C@@H]2CN1C(=O)[C@H](C(C)(C)C)NC(=O)OCCCCCc1cccc3c1CN(C3)C(=O)O2)C(=O)NS(=O)(=O)C1CC1
27 | 10 | CC[C@@H]1C[C@]1(NC(=O)[C@@H]1C[C@@H]2CN1C(=O)[C@H](C(C)(C)C)NC(=O)OCCCCCc1cccc3c1CN(C3)C(=O)O2)C(=O)NS(=O)(=O)C1CC1
28 | 3 | CC[C@@H]1C[C@]1(NC(=O)[C@@H]1C[C@@H]2CN1C(=O)[C@H](C(C)(C)C)NC(=O)OCC(C)(C)CCCCc1cccc3c1CN(C3)C(=O)O2)C(=O)NS(=O)(=O)C1CC1 [VANIPREVIR]
29 | 29 | CC[C@@H]1C[C@]1(NC(=O)[C@@H]1C[C@@H]2CN1C(=O)[C@H](C(C)(C)C)NC(=O)OCCC/C=C/c1cccc3c1CN(C3)C(=O)O2)C(=O)NS(=O)(=O)C1CC1

Test system: not listed separately
Assay: Drug level in Beagle dog liver at 5 mg/kg, po after 2 hrs by LC/MS analysis
Assay type: ADME, organism-based, Canis lupus familiaris
Parameters: dose 5 mg/kg, route oral
Settings: read-out: Drug uptake

Row | concentration at 2 h [µM] | SMILES
30 | 34 | CC[C@@H]1C[C@]1(NC(=O)[C@@H]1C[C@@H]2CN1C(=O)[C@H](C(C)(C)C)NC(=O)OCC(C)(C)CCCCc1cccc3c1CN(C3)C(=O)O2)C(=O)NS(=O)(=O)C1CC1 [VANIPREVIR]

Test system: not listed separately
Assay: AUC in monkey at 5 mg/kg, po by LC/MS analysis
Assay type: ADME, organism-based, Macaca mulatta
Parameters: dose 5 mg/kg, route oral
Settings: rhesus monkey, plasma

Row | AUC [µM·h] | SMILES
31 | 0.05 | CC[C@@H]1C[C@]1(NC(=O)[C@@H]1C[C@@H]2CN1C(=O)[C@H](C(C)(C)C)NC(=O)OCC(C)(C)CCCCc1cccc3c1CN(C3)C(=O)O2)C(=O)NS(=O)(=O)C1CC1 [VANIPREVIR]
